# From ChEMBL document CHEMBL4428053, “Application of a Parallel Synthetic Strategy in the Discovery of Biaryl Acyl Sulfonamides as Efficient and Selective NaV1.7 Inhibitors” (J Med Chem, 2016)
# Columns and labels:
# [1] = target: T1, Sodium channel protein type 9 subunit alpha (Homo sapiens, UniProt Q15858); assay: Inhibition of human Nav1.7 expressed in HEK293 cells incubated for 3 to 5 mins at -125 mV holding potential by electrophysiology assay; type: cell-based
# [2] = target: T2, Sodium channel protein type 9 subunit alpha (Mus musculus, UniProt Q62205); assay: Inhibition of mouse Nav1.7 expressed in HEK293 cells incubated for 3 to 5 mins at -125 mV holding potential by electrophysiology assay; type: cell-based
# [3] = AUC (infinity) in Harlan rat at 1 mg/kg, iv by LC-MS/MS analysis; type: ADME, organism-based; design: dose 1 mg/kg, route intravenous, time infinity; conditions: in vivo
# Outline: (§1)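 Male fed rats. The IV dose was given in 100% DMSO. The oral dose was given in 1% Tween 80, 2% HPMC, 97% water/NaOH (pH 8.5).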
# [4] = Clearance in Harlan rat at 1 mg/kg, iv by LC-MS/MS analysis; type: ADME, organism-based; conditions: in vivo; outline: as §1
# [5] = Half life in Harlan rat at 1 mg/kg, iv by LC-MS/MS analysis; type: ADME, organism-based; conditions: in vivo; outline: as §1
# [6] = Volume of distribution in Harlan rat at 1 mg/kg, iv by LC-MS/MS analysis; type: ADME, organism-based; conditions: in vivo; outline: as §1
# [7] = Oral bioavailability in Harlan rat at 10 mg/kg by LC-MS/MS analysis; type: ADME, organism-based; conditions: in vivo; outline: as §1
# [8] = Plasma protein binding in Harlan rat at 1 mg/kg, iv by LC-MS/MS analysis; type: ADME, organism-based; conditions: read-out: PPB (converted)
# [9] = target: T2, Sodium channel protein type 9 subunit alpha; assay: Inhibition of Nav1.7 in C57BL/6 mouse DRG neurons assessed as reduction in native TTX-S current amplitude by manual patch clamp electrophysiology assay
# [10] = Free plasma concentration in naive C57BL/6 mouse assessed as effect on basic locomotor movement at 30 mg/kg, po measured after 4 hrs for 60 mins by open field test; type: ADME, organism-based; conditions: in vivo
# Outline: (§2)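 Naive mice were dosed orally with vehicle or test article at 30, 100 or 300 mg/kg (n = 10 per group). Total basic movement in an open-field arena was recorded after dosing, and unbound plasma concentration was reported per dose.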
# [11] = tested on: Mus musculus; assay: In vivo inhibition of Nav1.7 in C57BL/6 mouse assessed as reduction in histamine-induced scratching bouts at 300 mg/kg, po administered 4 hrs prior to histamine challenge measured for 15 mins; type: functional; conditions: C57BL/6, po
# Outline: (§3)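 Mice were dosed orally with vehicle, diphenhydramine (30 mg/kg, n = 8) or test article at 30 (n = 9), 100 (n = 10) or 300 (n = 10) mg/kg; vehicle n = 12. All groups received histamine intradermally. Total scratch bouts were counted, with unbound plasma concentration reported per dose. Statistics: one-way ANOVA with Dunnett's test versus vehicle.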
# [12] = target: Sodium channel protein type 1 subunit alpha (Homo sapiens, UniProt P35498); assay: Inhibition of human Nav1.1 expressed in HEK293 cells assessed as reduction in peak inward current by manual whole cell patch clamp electrophysiology assay; type: cell-based
# [13] = target: Sodium channel protein type 2 subunit alpha (Homo sapiens, UniProt Q99250); assay: Inhibition of human Nav1.2 expressed in CHO cells assessed as reduction in peak inward current by manual whole cell patch clamp electrophysiology assay; type: cell-based
# [14] = target: Sodium channel protein type 8 subunit alpha (Homo sapiens, UniProt Q9UQD0); assay: Inhibition of human Nav1.6 expressed in HEK293 cells assessed as reduction in peak inward current by manual whole cell patch clamp electrophysiology assay; type: cell-based
# [15] = target: Sodium channel protein type 10 subunit alpha (Homo sapiens, UniProt Q9Y5Y9); assay: Inhibition of human Nav1.8 expressed in CHO cells assessed as reduction in peak inward current by manual whole cell patch clamp electrophysiology assay; type: cell-based
# [16] = target: T1, Sodium channel protein type 9 subunit alpha; assay: Inhibition of human Nav1.7 expressed in HEK293 cells assessed as tonic block at pulse 1 by ionworks quattro electrophysiology assay; type: cell-based
# [17] = target: T1, Sodium channel protein type 9 subunit alpha; assay: Inhibition of human Nav1.7 expressed in HEK293 cells assessed as use-dependent block at pulse 26 by ionworks quattro electrophysiology assay; type: cell-based
# [18] = target: T1, Sodium channel protein type 9 subunit alpha; assay: Inhibition of human Nav1.7 at resting/closed state expressed in HEK293 cells at -140 mV holding potential by manual whole cell patch clamp electrophysiology assay; type: cell-based
# [19] = target: T1, Sodium channel protein type 9 subunit alpha; assay: Displacement of [3H]-6,6-fused heteroaryl-sulfonamide derivative from human Nav1.7 expressed in HEK293 cell membranes preincubated for 30 mins followed by radioligand addition measured after 1 hr by scintillation counting analysis
# [20] = Toxicity in naive C57BL/6 mouse assessed as effect on basic locomotor movement at 300 mg/kg, po measured after 4 hrs for 60 mins by open field test; type: organism-based; conditions: in vivo; outline: as §2
# [21] = Unbound plasma concentration in C57BL/6 mouse model of histamine-induced scratching at 30 mg/kg, po administered 4 hrs prior to histamine challenge; type: ADME, organism-based; conditions: in vivo; outline: as §3
# [22] = Unbound plasma concentration in C57BL/6 mouse model of histamine-induced scratching at 100 mg/kg, po administered 4 hrs prior to histamine challenge; type: ADME, organism-based; conditions: in vivo; outline: as §3
# [23] = Apparent passive permeability in MDCK cells at 5 uM after 120 mins by LC/MS/MS analysis; type: ADME, cell-based, Canis lupus familiaris; conditions: dog
# [24] = target: Cytochrome P450 3A4 (Homo sapiens, UniProt P08684)
# [25] = target: T3, Cytochrome P450 2D6 (Homo sapiens, UniProt P10635)
# [26] = target: T4, Cytochrome P450 2C9 (Homo sapiens, UniProt P11712)
# [27] = target: T3, Cytochrome P450 2D6; remark: listed apart in the source
# [28] = target: T4, Cytochrome P450 2C9; remark: listed apart in the source
# [29] = in vitro; conditions: rat, liver microsomes
# [30] = physchem; conditions: PBS, pH 7.4
# [31] = Toxicity in C57BL/6 mouse assessed as reduction in locomotor activity at 30 mg/kg, po for 4 hrs by open field test; conditions: in vivo
# [32] = Toxicity in C57BL/6 mouse assessed as reduction in locomotor activity at 100 mg/kg, po for 4 hrs by open field test; conditions: in vivo
# T1 sequence (Q15858 whole entry): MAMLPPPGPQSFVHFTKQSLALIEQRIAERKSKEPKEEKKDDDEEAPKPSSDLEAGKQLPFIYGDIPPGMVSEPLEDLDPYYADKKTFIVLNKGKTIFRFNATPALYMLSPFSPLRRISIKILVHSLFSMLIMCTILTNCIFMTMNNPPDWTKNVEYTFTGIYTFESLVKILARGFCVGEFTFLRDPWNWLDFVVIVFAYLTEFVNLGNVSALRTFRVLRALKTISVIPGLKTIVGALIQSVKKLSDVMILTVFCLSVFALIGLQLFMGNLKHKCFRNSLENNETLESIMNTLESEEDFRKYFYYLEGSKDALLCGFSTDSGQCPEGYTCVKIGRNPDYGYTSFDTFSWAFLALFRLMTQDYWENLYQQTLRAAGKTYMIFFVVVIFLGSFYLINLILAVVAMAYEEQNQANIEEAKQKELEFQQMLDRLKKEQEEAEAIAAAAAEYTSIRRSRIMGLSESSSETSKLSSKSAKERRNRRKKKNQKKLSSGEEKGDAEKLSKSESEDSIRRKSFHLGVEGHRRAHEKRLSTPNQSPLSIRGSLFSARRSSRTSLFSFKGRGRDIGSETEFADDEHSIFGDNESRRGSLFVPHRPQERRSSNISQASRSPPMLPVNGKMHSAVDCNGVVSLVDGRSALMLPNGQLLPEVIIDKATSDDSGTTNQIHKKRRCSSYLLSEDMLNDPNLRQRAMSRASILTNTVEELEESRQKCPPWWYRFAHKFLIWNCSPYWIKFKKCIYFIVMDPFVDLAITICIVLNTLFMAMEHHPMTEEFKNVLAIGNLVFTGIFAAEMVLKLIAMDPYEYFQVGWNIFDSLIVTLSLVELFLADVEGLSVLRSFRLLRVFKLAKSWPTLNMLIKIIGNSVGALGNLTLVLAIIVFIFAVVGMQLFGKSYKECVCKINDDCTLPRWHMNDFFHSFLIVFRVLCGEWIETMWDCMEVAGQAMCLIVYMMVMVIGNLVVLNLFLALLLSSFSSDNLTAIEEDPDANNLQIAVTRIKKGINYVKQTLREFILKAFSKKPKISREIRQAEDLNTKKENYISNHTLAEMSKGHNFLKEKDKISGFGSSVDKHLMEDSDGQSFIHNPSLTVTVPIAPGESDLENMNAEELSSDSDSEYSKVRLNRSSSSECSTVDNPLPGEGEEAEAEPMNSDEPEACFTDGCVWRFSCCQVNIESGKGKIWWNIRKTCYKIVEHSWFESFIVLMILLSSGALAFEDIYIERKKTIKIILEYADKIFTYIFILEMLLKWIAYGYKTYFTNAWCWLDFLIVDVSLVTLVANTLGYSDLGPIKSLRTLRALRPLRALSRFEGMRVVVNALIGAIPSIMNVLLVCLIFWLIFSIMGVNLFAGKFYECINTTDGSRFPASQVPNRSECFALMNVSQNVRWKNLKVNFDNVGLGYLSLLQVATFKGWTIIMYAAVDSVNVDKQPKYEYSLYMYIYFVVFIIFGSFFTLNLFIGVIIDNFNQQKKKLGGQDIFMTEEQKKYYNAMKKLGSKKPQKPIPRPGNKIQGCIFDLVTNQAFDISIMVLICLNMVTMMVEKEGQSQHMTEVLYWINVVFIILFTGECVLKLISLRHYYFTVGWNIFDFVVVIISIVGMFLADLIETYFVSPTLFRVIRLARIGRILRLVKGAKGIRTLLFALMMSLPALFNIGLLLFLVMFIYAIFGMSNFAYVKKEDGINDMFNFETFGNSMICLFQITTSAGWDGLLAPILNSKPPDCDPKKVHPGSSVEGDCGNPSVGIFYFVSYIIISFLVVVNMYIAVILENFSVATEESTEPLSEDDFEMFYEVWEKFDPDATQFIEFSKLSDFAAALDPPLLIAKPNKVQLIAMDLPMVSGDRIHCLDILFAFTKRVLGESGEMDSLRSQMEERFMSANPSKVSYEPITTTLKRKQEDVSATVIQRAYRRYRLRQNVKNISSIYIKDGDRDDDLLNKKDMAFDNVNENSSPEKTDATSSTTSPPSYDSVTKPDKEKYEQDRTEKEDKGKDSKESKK
# T2 sequence (Q62205 whole entry): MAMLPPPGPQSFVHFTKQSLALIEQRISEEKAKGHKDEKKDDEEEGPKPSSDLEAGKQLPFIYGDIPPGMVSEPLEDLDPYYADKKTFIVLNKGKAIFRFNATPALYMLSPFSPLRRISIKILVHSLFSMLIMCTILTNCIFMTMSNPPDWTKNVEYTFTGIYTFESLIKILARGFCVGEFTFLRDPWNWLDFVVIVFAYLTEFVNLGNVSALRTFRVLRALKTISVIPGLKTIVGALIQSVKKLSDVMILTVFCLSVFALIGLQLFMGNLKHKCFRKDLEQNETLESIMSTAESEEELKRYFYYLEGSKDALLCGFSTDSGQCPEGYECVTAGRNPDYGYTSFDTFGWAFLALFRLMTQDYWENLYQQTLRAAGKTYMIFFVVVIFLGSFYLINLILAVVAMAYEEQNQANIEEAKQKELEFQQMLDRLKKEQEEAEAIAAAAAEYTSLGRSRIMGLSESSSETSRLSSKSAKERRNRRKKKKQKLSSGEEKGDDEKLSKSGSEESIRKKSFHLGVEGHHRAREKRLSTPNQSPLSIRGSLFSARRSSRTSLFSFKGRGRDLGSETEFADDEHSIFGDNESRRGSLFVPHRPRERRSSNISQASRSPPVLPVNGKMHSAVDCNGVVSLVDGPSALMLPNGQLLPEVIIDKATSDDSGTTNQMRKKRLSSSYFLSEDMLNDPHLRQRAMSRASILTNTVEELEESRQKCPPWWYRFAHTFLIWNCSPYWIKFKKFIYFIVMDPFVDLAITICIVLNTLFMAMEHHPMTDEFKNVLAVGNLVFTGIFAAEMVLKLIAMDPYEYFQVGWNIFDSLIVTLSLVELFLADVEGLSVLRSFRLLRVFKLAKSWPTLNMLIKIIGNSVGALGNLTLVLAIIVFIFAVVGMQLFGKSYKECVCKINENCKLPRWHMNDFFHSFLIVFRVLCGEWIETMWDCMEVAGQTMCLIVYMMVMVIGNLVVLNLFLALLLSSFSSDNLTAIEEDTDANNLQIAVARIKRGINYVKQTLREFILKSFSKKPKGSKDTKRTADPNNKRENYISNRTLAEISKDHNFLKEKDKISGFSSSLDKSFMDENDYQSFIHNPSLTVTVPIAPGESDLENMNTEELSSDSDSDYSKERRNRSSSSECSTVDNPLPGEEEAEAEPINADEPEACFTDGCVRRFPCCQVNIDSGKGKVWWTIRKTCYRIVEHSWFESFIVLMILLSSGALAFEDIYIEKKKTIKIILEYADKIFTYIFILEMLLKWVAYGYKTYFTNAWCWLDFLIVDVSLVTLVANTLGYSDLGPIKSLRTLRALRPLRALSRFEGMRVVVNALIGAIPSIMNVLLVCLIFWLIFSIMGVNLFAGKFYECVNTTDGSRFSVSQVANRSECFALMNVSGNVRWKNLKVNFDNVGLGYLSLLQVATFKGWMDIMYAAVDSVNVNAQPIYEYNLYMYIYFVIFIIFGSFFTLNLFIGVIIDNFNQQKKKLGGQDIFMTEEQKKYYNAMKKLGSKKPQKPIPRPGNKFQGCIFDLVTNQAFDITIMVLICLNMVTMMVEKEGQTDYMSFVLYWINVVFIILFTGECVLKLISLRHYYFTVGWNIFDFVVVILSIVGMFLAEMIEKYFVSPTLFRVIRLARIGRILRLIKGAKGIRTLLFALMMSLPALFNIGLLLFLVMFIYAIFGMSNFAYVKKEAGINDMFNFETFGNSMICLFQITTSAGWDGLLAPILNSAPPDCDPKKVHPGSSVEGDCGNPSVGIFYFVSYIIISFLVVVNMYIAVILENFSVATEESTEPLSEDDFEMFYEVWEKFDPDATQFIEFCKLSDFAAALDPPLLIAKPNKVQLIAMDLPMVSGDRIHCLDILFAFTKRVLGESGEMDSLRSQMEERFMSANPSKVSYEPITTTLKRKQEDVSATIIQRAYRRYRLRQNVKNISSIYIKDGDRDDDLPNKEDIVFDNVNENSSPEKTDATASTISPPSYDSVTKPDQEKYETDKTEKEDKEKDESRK
# T4 sequence (P11712 whole entry): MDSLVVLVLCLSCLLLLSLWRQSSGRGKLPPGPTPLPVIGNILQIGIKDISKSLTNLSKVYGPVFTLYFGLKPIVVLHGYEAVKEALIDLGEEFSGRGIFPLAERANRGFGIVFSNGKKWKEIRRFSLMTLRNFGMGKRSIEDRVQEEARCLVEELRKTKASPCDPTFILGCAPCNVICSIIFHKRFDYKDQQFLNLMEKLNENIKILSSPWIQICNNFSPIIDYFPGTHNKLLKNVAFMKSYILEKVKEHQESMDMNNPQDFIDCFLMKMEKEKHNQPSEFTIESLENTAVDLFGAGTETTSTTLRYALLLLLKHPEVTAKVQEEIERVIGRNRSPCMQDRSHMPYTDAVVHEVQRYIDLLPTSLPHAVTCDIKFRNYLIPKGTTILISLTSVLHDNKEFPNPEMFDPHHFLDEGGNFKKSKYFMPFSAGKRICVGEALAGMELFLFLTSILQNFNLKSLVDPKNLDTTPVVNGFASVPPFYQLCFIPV
# T3 sequence (P10635 whole entry): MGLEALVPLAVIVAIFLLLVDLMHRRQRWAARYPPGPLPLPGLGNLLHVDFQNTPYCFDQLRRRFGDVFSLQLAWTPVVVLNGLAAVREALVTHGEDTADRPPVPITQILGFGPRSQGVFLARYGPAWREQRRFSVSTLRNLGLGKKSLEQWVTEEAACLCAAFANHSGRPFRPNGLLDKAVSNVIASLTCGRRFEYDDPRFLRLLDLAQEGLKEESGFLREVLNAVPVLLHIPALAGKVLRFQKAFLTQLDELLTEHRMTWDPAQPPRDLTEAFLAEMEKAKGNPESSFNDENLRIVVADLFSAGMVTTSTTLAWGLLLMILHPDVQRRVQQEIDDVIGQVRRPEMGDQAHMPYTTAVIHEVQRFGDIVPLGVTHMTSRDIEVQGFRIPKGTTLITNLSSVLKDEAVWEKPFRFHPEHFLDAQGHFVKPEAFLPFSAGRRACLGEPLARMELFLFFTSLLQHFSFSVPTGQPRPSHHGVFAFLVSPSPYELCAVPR
smiles,measurement,setting,value
COc1cc(C(=O)NS(C)(=O)=O)c(F)cc1-c1cnc(Oc2cc(F)ccc2F)c(Cl)c1,IC50,[1],0.069 µM
same,IC50,[2],0.115 µM
same,AUC(0-inf),[3],5.4 µM·h
same,clearance,[4],6.5 mL/min/kg
same,half-life,[5],1.84 h
same,Vd,[6],0.93 L/kg
same,bioavailability,[7],> 100%
same,fraction unbound,[8],0.004
same,IC50,[9],0.27 µM
same,Cp(f),[10],640 nM
same,inhibition in vivo at 300 mg/kg,[11],75%
same,IC50,[12],8.5 µM
same,IC50,[13],9.8 µM
same,IC50,[14],9.4 µM
same,IC50,[15],15.6 µM
same,IC50,[16],0.044 µM
same,IC50,[17],0.042 µM
same,IC50,[18],> 30 µM
same,IC50,[19],0.017 µM
same,Activity,[20],Non-Toxic
same,Cp(f),[21],294 nM
same,Cp(f),[22],1270 nM
same,"Papp at 2 h, 5 µM",[23],22.4 ×10⁻⁶ cm/s
same,IC50,[24],> 50 µM
same,IC50,[25],> 50 µM
same,IC50,[26],45.3 µM
same,IC50,[27],> 50 µM
same,IC50,[28],49.6 µM
same,microsomal CLint at 1 µM,[29],< 14 µL/min/mg
same,solubility thermodynamic at 24 h,[30],398 µM
same,Activity,[31],Non-Toxic
same,Activity,[32],Non-Toxic
